“And” between values parts separate entries of the source, which are not always exact repeats. Identical values can stand only once.
Legend:
U2OS = test: Multiplex assay against U2OS; assay type: toxicity, cell-based; conditions: human, number of replicates 2
Summary of the method: (§1)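 Compound was added to live cells that had been stained at seeding with Hoechst33342, BioTracker Green Microtubule Cytoskeleton Dye, MitoTracker Red and Annexin V Alexa Fluor 680, and imaging followed on a CQ1 microscope at 37°C and 5% CO2. CellPathfinder machine-learning gating divided cells into Hoechst high-intensity objects or normal cells, normal cells into healthy, pyknosed or fragmented nuclei, and pyknosed cells into mitotic or apoptotic. Tubulin, mitochondrial-mass and membrane-permeability phenotypes are per cents of healthy-nucleus cells.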

HEK-293T = test: Multiplex assay against HEK293T; assay type: toxicity, cell-based; conditions: human, number of replicates 2; summary of the method: as §1
[1] = 12 h, 1 µM, compound concentration 1 uM
[2] = 12 h, 10 µM, compound concentration 10 uM
[3] = 24 h, 1 µM, compound concentration 1 uM
[4] = 24 h, 10 µM, compound concentration 10 uM
[5] = 48 h, 1 µM, compound concentration 1 uM
[6] = 48 h, 10 µM, compound concentration 10 uM

## COc1cc(Br)c(S(=O)(=O)Nc2ccc(C(F)(F)F)c(O[C@@H]3CCN(C)C3)c2)cc1OC
U2OS; [1]
  Population Fragmented Nuclei (%): 10% and 4%
  Population Healthy Nuclei (%): 80% and 88%
  Population Hoechst High Intensity Objects (%): 0%
  Population Membrane Permeable-Phenotype (%): 4% and 0%
  Population Mitochondria Different-Phenotype (%): 0%
  Population Mitotic Cells (%): 100% and 46%
  Population Normal (%): 100%
  Population Pyknosed Nuclei (%): 10% and 7%
  Population Tubulin-Different-Phenotype (%): 66% and 89%
U2OS; [2]
  Population Apoptotic (%): 60% and 78%
  Population Healthy Nuclei (%): 67% and 85%
  Population Hoechst High Intensity Objects (%): 0%
  Population Membrane Permeable-Phenotype (%): 4% and 0%
  Population Mitochondria Different-Phenotype (%): 4% and 0%
  Population Mitotic Cells (%): 40% and 21%
  Population Normal (%): 100%
  Population Pyknosed Nuclei (%): 16% and 10%
  Population Tubulin-Different-Phenotype (%): 66% and 59%
U2OS; [3]
  Population Apoptotic (%): 66% and 47%
  Population Fragmented Nuclei (%): 7% and 3%
  Population Healthy Nuclei (%): 85% and 88%
  Population Hoechst High Intensity Objects (%): 0%
  Population Membrane Permeable-Phenotype (%): 0% and 3%
  Population Mitochondria Different-Phenotype (%): 0%
  Population Mitotic Cells (%): 33% and 52%
  Population Normal (%): 100%
  Population Pyknosed Nuclei (%): 7%
  Population Tubulin-Different-Phenotype (%): 77% and 87%
U2OS; [4]
  Population Fragmented Nuclei (%): 8% and 2%
  Population Healthy Nuclei (%): 75% and 85%
  Population Hoechst High Intensity Objects (%): 0%
  Population Membrane Permeable-Phenotype (%): 0% and 2%
  Population Mitochondria Different-Phenotype (%): 3% and 2%
  Population Mitotic Cells (%): 83% and 48%
  Population Normal (%): 100%
  Population Pyknosed Nuclei (%): 16% and 11%
  Population Tubulin-Different-Phenotype (%): 70% and 74%
U2OS; [5]
  Population Apoptotic (%): 30% and 51%
  Population Healthy Nuclei (%): 69% and 89%
  Population Hoechst High Intensity Objects (%): 0%
  Population Membrane Permeable-Phenotype (%): 0% and 1%
  Population Mitochondria Different-Phenotype (%): 0%
  Population Mitotic Cells (%): 69% and 48%
  Population Normal (%): 100% and 99%
  Population Pyknosed Nuclei (%): 14% and 7%
  Population Tubulin-Different-Phenotype (%): 79% and 91%
U2OS; [6]
  Population Apoptotic (%): 57% and 61%
  Population Fragmented Nuclei (%): 9% and 1%
  Population Healthy Nuclei (%): 79% and 91%
  Population Hoechst High Intensity Objects (%): 0%
  Population Membrane Permeable-Phenotype (%): 9% and 1%
  Population Mitochondria Different-Phenotype (%): 5% and 0%
  Population Mitotic Cells (%): 42% and 38%
  Population Normal (%): 100%
  Population Pyknosed Nuclei (%): 10% and 6%
  Population Tubulin-Different-Phenotype (%): 92% and 81%
HEK-293T; [1]
  Population Apoptotic (%): 35% and 41%
  Population Fragmented Nuclei (%): 4% and 3%
  Population Healthy Nuclei (%): 83% and 84%
  Population Hoechst High Intensity Objects (%): 8% and 6%
  Population Membrane Permeable-Phenotype (%): 3% and 4%
  Population Mitochondria Different-Phenotype (%): 14% and 12%
  Population Mitotic Cells (%): 64% and 58%
  Population Normal (%): 91% and 93%
  Population Pyknosed Nuclei (%): 11% and 12%
  Population Tubulin-Different-Phenotype (%): 48% and 41%
  Total Cell Count: 739 and 648
HEK-293T; [2]
  Population Apoptotic (%): 60% and 67%
  Population Fragmented Nuclei (%): 5% and 3%
  Population Healthy Nuclei (%): 78%
  Population Hoechst High Intensity Objects (%): 11% and 8%
  Population Membrane Permeable-Phenotype (%): 3% and 5%
  Population Mitochondria Different-Phenotype (%): 31% and 22%
  Population Mitotic Cells (%): 39% and 32%
  Population Normal (%): 88% and 91%
  Population Pyknosed Nuclei (%): 16% and 17%
  Population Tubulin-Different-Phenotype (%): 76% and 59%
  Total Cell Count: 481 and 500
HEK-293T; [3]
  Population Apoptotic (%): 38% and 42%
  Population Fragmented Nuclei (%): 4% and 5%
  Population Healthy Nuclei (%): 86%
  Population Hoechst High Intensity Objects (%): 7% and 8%
  Population Membrane Permeable-Phenotype (%): 2% and 3%
  Population Mitochondria Different-Phenotype (%): 2% and 3%
  Population Mitotic Cells (%): 61% and 57%
  Population Normal (%): 92% and 91%
  Population Pyknosed Nuclei (%): 8%
  Population Tubulin-Different-Phenotype (%): 26% and 23%
  Total Cell Count: 1282 and 991
HEK-293T; [4]
  Population Apoptotic (%): 59% and 43%
  Population Fragmented Nuclei (%): 9% and 6%
  Population Healthy Nuclei (%): 78% and 83%
  Population Hoechst High Intensity Objects (%): 9% and 8%
  Population Membrane Permeable-Phenotype (%): 1% and 4%

Reference: ChEMBL document CHEMBL5303300, “EUbOPEN Chemogenomics Library - Multiplex” (2023)
